Square brackets hold non-standard residues; d marks the D form. Peptide text beside a SMILES is read from it. Tic = O=C(O)[C@@H]1Cc2ccccc2CN1

Our source for the IC50 and Activity values is ChEMBL document CHEMBL1142506, “(3S)-N-(L-Aminoacyl)-1,2,3,4-tetrahydroisoquinolines, a class of novel antithrombotic agents: synthesis, bioassay, 3D QSAR, and ADME analysis” (Bioorg Med Chem, 2008).

The first assay has as its system Platelet. As to the kind of experiment: Inhibition of platelet-activating factor-induced platelet aggregation in pig blood. The format is functional, cell-based. The conditions noted are these: Sus scrofa. The essentials:
(§1)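 Pig blood was spun at 1000g for 10 min to give PRP and at 1500g for 10 min to give PPP. PRP was adjusted to 2 × 10^8 platelets/ml with autologous PPP. The sample was preincubated with test agent or NS. Agonist final concentrations, each in NS: ADP 10 µM, AA 350 µM, PAF 0.1 µM, thrombin 0.1 U/ml. Optical aggregometry ran 5 min at 37 °C. Peak height gave maximal aggregation; % inhibition versus NS gave IC50.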
By IC50 is commonly meant the midpoint of a concentration-inhibition curve. `CC(C)C[C@H](N)C(=O)N1Cc2ccccc2C[C@H]1C(=O)O` (H-Leu-[Tic]-OH) came in with an IC50 of 0.892 µM.

For the compound `C[C@@H](O)[C@H](N)C(=O)N1Cc2ccccc2C[C@H]1C(=O)O` (H-Thr-[Tic]-OH), half-maximal inhibition (IC50) was put at 0.404 µM.

`N[C@@H](Cc1ccccc1)C(=O)N1Cc2ccccc2C[C@H]1C(=O)O` (H-Phe-[Tic]-OH): the IC50 was 0.527 µM.

Consider `N[C@@H](Cc1c[nH]c2ccccc12)C(=O)N1Cc2ccccc2C[C@H]1C(=O)O` (H-Trp-[Tic]-OH), for which inhibition was half-maximal at 0.422 µM (IC50).

`N[C@@H](Cc1ccc(O)cc1)C(=O)N1Cc2ccccc2C[C@H]1C(=O)O` (H-Tyr-[Tic]-OH) had an IC50 of 0.668 µM.

Take `N[C@@H](Cc1c[nH]cn1)C(=O)N1Cc2ccccc2C[C@H]1C(=O)O` (H-His-[Tic]-OH): inhibition was half-maximal at 0.67 µM (IC50).

Compound `N[C@@H](CCC(=O)O)C(=O)N1Cc2ccccc2C[C@H]1C(=O)O` (H-Glu-[Tic]-OH) returned an IC50 of 0.544 µM.

The compound `O=C(O)[C@@H]1Cc2ccccc2CN1C(=O)[C@@H]1CCCN1` (H-Pro-[Tic]-OH) yielded a half-inhibitory concentration (IC50) of 0.507 µM.

In the case of `CSCC[C@H](N)C(=O)N1Cc2ccccc2C[C@H]1C(=O)O` (H-Met-[Tic]-OH), 0.409 µM corresponded to half-maximal inhibition (IC50).

As to `O=C(O)[C@@H]1Cc2ccccc2CN1`, the concentration for half-maximal inhibition (IC50) worked out at 0.96 µM.

`CC(C)[C@H](N)C(=O)N1Cc2ccccc2C[C@H]1C(=O)O` (H-Val-[Tic]-OH): half-maximal inhibition (IC50) required 0.632 µM.

A further assay has as its system Rattus norvegicus. Briefly: Antithrombotic activity in Wistar rat assessed as wet thrombus weight at 15 umol/kg. It is filed as functional.
Conditions: not given
The essentials:
(§2)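 Male Wistar rats (250–300 g) got the test agent orally, dissolved in NS and kept on ice; NS served as vehicle. After 45 min, rats were anesthetized with pentobarbital sodium (80.0 mg/kg ip). An extracorporeal carotid artery–jugular vein polyethylene cannula holding a weighed 6 cm thread was placed, and the wet thrombus weight on the thread was recorded.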
With `O=C(O)[C@@H]1Cc2ccccc2CN1`, the Activity is on record as 21.52 mg.

Another assay deals with Platelet. Briefly: Inhibition of adenosine diphosphate-induced platelet aggregation in pig blood. The format is functional, cell-based. The conditions noted are these: Sus scrofa. The essentials: as §1
As to `CC(C)C[C@H](N)C(=O)N1Cc2ccccc2C[C@H]1C(=O)O` (H-Leu-[Tic]-OH), the IC50 is 0.336 µM.

Compound `C[C@@H](O)[C@H](N)C(=O)N1Cc2ccccc2C[C@H]1C(=O)O` (H-Thr-[Tic]-OH) had a half-inhibitory concentration (IC50) of 0.24 µM.

The compound `N[C@@H](Cc1ccccc1)C(=O)N1Cc2ccccc2C[C@H]1C(=O)O` (H-Phe-[Tic]-OH) registered a 50% inhibitory concentration (IC50) of 0.37 µM.

Compound `N[C@@H](Cc1c[nH]c2ccccc12)C(=O)N1Cc2ccccc2C[C@H]1C(=O)O` (H-Trp-[Tic]-OH) came in with an IC50 of 0.194 µM.

In turn, `N[C@@H](Cc1ccc(O)cc1)C(=O)N1Cc2ccccc2C[C@H]1C(=O)O` (H-Tyr-[Tic]-OH) gave an IC50 of 0.327 µM.

Regarding `N[C@@H](Cc1c[nH]cn1)C(=O)N1Cc2ccccc2C[C@H]1C(=O)O` (H-His-[Tic]-OH), the midpoint of inhibition, the IC50, lay at 0.324 µM.

In turn, `N[C@@H](CCC(=O)O)C(=O)N1Cc2ccccc2C[C@H]1C(=O)O` (H-Glu-[Tic]-OH) gave an IC50 of 0.494 µM.

The compound `O=C(O)[C@@H]1Cc2ccccc2CN1C(=O)[C@@H]1CCCN1` (H-Pro-[Tic]-OH) came in with an IC50 of 0.373 µM.

`CSCC[C@H](N)C(=O)N1Cc2ccccc2C[C@H]1C(=O)O` (H-Met-[Tic]-OH) yielded an IC50 of 0.265 µM.

As to `O=C(O)[C@@H]1Cc2ccccc2CN1`, the IC50 stood at 0.552 µM.

With `CC(C)[C@H](N)C(=O)N1Cc2ccccc2C[C@H]1C(=O)O` (H-Val-[Tic]-OH), inhibition was half-maximal at 0.389 µM (IC50).

The test system of the next assay is Platelet. Briefly: Inhibition of thrombin-induced platelet aggregation in pig blood. It is filed as functional, cell-based. The conditions noted are these: Sus scrofa. The essentials: as §1
Turning to `CC(C)C[C@H](N)C(=O)N1Cc2ccccc2C[C@H]1C(=O)O` (H-Leu-[Tic]-OH), half-maximal inhibition (IC50) required 0.73 µM.

The compound `C[C@@H](O)[C@H](N)C(=O)N1Cc2ccccc2C[C@H]1C(=O)O` (H-Thr-[Tic]-OH) showed an IC50 of 0.879 µM.

`N[C@@H](Cc1ccccc1)C(=O)N1Cc2ccccc2C[C@H]1C(=O)O` (H-Phe-[Tic]-OH) displayed an IC50 of 0.851 µM.

For `N[C@@H](Cc1c[nH]c2ccccc12)C(=O)N1Cc2ccccc2C[C@H]1C(=O)O` (H-Trp-[Tic]-OH), inhibition was half-maximal at 0.72 µM (IC50).

Consider `N[C@@H](Cc1ccc(O)cc1)C(=O)N1Cc2ccccc2C[C@H]1C(=O)O` (H-Tyr-[Tic]-OH), for which the IC50 stood at 0.738 µM.

`N[C@@H](Cc1c[nH]cn1)C(=O)N1Cc2ccccc2C[C@H]1C(=O)O` (H-His-[Tic]-OH) showed a half-inhibitory concentration (IC50) of 0.684 µM.

As for `N[C@@H](CCC(=O)O)C(=O)N1Cc2ccccc2C[C@H]1C(=O)O` (H-Glu-[Tic]-OH), the 50% inhibitory concentration (IC50) was 0.589 µM.

On to `O=C(O)[C@@H]1Cc2ccccc2CN1C(=O)[C@@H]1CCCN1` (H-Pro-[Tic]-OH), for which the IC50 came out at 0.59 µM.

Regarding `CSCC[C@H](N)C(=O)N1Cc2ccccc2C[C@H]1C(=O)O` (H-Met-[Tic]-OH), the 50% inhibitory concentration (IC50) was 0.607 µM.

For `O=C(O)[C@@H]1Cc2ccccc2CN1`, the half-inhibitory concentration (IC50) worked out at 0.882 µM.

Compound `CC(C)[C@H](N)C(=O)N1Cc2ccccc2C[C@H]1C(=O)O` (H-Val-[Tic]-OH) showed a half-maximal inhibitory concentration (IC50) of 0.653 µM.

A further assay has as its system Platelet. As to the kind of experiment: Inhibition of arachidonic acid-induced platelet aggregation in pig blood. It is filed as functional, cell-based. The conditions noted are these: Sus scrofa. The essentials:
as §1
The compound `CC(C)C[C@H](N)C(=O)N1Cc2ccccc2C[C@H]1C(=O)O` (H-Leu-[Tic]-OH) returned a half-inhibitory concentration (IC50) of 0.238 µM.

Regarding `C[C@@H](O)[C@H](N)C(=O)N1Cc2ccccc2C[C@H]1C(=O)O` (H-Thr-[Tic]-OH), the IC50 turned out to be 0.535 µM.

Compound `N[C@@H](Cc1ccccc1)C(=O)N1Cc2ccccc2C[C@H]1C(=O)O` (H-Phe-[Tic]-OH) had an IC50 of 0.573 µM.

With `N[C@@H](Cc1c[nH]c2ccccc12)C(=O)N1Cc2ccccc2C[C@H]1C(=O)O` (H-Trp-[Tic]-OH), the IC50 is 0.572 µM.

Take `N[C@@H](Cc1ccc(O)cc1)C(=O)N1Cc2ccccc2C[C@H]1C(=O)O` (H-Tyr-[Tic]-OH): half-maximal inhibition (IC50) was put at 0.526 µM.

`N[C@@H](Cc1c[nH]cn1)C(=O)N1Cc2ccccc2C[C@H]1C(=O)O` (H-His-[Tic]-OH) had a concentration for half-maximal inhibition (IC50) of 0.521 µM.

Compound `N[C@@H](CCC(=O)O)C(=O)N1Cc2ccccc2C[C@H]1C(=O)O` (H-Glu-[Tic]-OH) gave an IC50 of 0.298 µM.

As to `O=C(O)[C@@H]1Cc2ccccc2CN1C(=O)[C@@H]1CCCN1` (H-Pro-[Tic]-OH), the IC50 was 0.382 µM.

`CSCC[C@H](N)C(=O)N1Cc2ccccc2C[C@H]1C(=O)O` (H-Met-[Tic]-OH) returned an IC50 of 0.43 µM.

In turn, `O=C(O)[C@@H]1Cc2ccccc2CN1` had an IC50 of 0.452 µM.

Take `CC(C)[C@H](N)C(=O)N1Cc2ccccc2C[C@H]1C(=O)O` (H-Val-[Tic]-OH): the IC50 was found to be 0.666 µM.

The test system of the next assay is Rattus norvegicus. Briefly: Antithrombotic activity in Wistar rat assessed as wet thrombus weight at 5 umol/kg. The format is functional.
Conditions: not given
The essentials: as §2
Take `CC(C)C[C@H](N)C(=O)N1Cc2ccccc2C[C@H]1C(=O)O` (H-Leu-[Tic]-OH): the Activity turned out to be 19.12 mg.

On to `C[C@@H](O)[C@H](N)C(=O)N1Cc2ccccc2C[C@H]1C(=O)O` (H-Thr-[Tic]-OH), for which the Activity turned out to be 20.73 mg.

On to `N[C@@H](Cc1ccccc1)C(=O)N1Cc2ccccc2C[C@H]1C(=O)O` (H-Phe-[Tic]-OH), for which the Activity stood at 22.23 mg.

In the case of `N[C@@H](Cc1c[nH]c2ccccc12)C(=O)N1Cc2ccccc2C[C@H]1C(=O)O` (H-Trp-[Tic]-OH), the Activity was 19.47 mg.

Regarding `N[C@@H](Cc1ccc(O)cc1)C(=O)N1Cc2ccccc2C[C@H]1C(=O)O` (H-Tyr-[Tic]-OH), the Activity came to 20.92 mg.

With `N[C@@H](Cc1c[nH]cn1)C(=O)N1Cc2ccccc2C[C@H]1C(=O)O` (H-His-[Tic]-OH), the Activity came to 21.78 mg.

`N[C@@H](CCC(=O)O)C(=O)N1Cc2ccccc2C[C@H]1C(=O)O` (H-Glu-[Tic]-OH): the Activity is 20.87 mg.

As to `O=C(O)[C@@H]1Cc2ccccc2CN1C(=O)[C@@H]1CCCN1` (H-Pro-[Tic]-OH), the Activity was found to be 21.09 mg.

`CSCC[C@H](N)C(=O)N1Cc2ccccc2C[C@H]1C(=O)O` (H-Met-[Tic]-OH): the Activity worked out at 19.56 mg.

As to `O=C(O)[C@@H]1Cc2ccccc2CN1`, the Activity worked out at 26.88 mg.

Regarding `CC(C)[C@H](N)C(=O)N1Cc2ccccc2C[C@H]1C(=O)O` (H-Val-[Tic]-OH), the Activity was found to be 20.12 mg.
